Legend:
[1] = molecular target: Cannabinoid receptor 1 (Homo sapiens) (UniProt P21554); assay: Negative allosteric modulator activity at CB1 receptor (unknown origin) expressed in HEK293 cell membrane assessed as reduction in CP55,940-induced [35S]GTPgammaS binding by measuring Emax of CP55,940 at 3.2 uM incubated for 60 mins by liquid scintillation counting analysis (reference value: 68.9 +/-1.7 fmol/mg); type: functional, cell membranes; conditions: filed as negative allosteric modulator
[2] = molecular target: Cannabinoid receptor 1 (Homo sapiens) (UniProt P21554); assay: Negative allosteric modulator activity at CB1 receptor (unknown origin) expressed in HEK293 cell membrane assessed as reduction in CP55,940-induced [35S]GTPgammaS binding at 10 uM incubated for 60 mins by liquid scintillation counting analysis; type: functional, cell membranes; conditions: filed as negative allosteric modulator
[3] = molecular target: Cannabinoid receptor 1 (Homo sapiens) (UniProt P21554); assay: Negative allosteric modulator activity at CB1 receptor (unknown origin) expressed in HEK293 cell membrane assessed as reduction in CP55,940-induced [35S]GTPgammaS binding incubated for 60 mins by liquid scintillation counting analysis; type: functional, cell membranes; conditions: filed as negative allosteric modulator, dose 3.2-10 µM
[4] = molecular target: Cannabinoid receptor 1 (Homo sapiens) (UniProt P21554); assay: Negative allosteric modulator activity at CB1 receptor (unknown origin) expressed in HEK293 cell membrane assessed as equilibrium dissociation constant using [3H]-CP55940 as radiolabelled orthosteric agonist incubated for 60 mins by liquid scintillation counting analysis; type: cell membranes; conditions: filed as negative allosteric modulator
Outline: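 HEK293 cells transiently transfected with CB1 (calcium phosphate), harvested at 24 h; membranes from nitrogen cavitation and 100,000 g pellet, kept in TME buffer (pH 7.4) with 7% sucrose. 4 µg membrane incubated 60 min with [3H]CP55940 at about its Kd in TME plus 0.1% fatty acid-free BSA. Nonspecific binding taken with 1 µM unlabeled CP55,940; filtration on GF/C. At least three experiments, each in duplicate.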

Chain of Cannabinoid receptor 1 (Homo sapiens) (P21554 whole entry): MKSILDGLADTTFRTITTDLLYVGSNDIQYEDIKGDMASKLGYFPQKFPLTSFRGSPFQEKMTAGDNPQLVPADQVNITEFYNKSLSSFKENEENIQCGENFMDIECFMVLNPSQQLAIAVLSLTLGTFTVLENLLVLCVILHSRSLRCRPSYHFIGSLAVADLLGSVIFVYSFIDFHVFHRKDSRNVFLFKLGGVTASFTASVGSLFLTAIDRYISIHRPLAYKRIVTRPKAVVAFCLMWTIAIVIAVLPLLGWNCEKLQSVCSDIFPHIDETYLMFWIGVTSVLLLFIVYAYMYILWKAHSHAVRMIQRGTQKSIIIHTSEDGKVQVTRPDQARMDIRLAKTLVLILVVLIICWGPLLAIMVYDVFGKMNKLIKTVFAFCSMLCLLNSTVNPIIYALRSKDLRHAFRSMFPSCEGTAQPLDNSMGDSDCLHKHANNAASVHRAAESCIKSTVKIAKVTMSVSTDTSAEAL

Compound	Emax [1] [fmol/mg]	inhibition [2] [%]	inhibition [3]	Kb [4] [µM]
CCc1c(C(=O)NCCc2ccc(C(=O)c3ccccc3)cc2)[nH]c2ccc(Cl)cc12	41.3	100	Dose-dependent effect	0.254
CCCCCCc1c(C(=O)NCCc2ccc(N=[N+]=[N-])cc2)[nH]c2ccc(Cl)cc12	34.1	100	Dose-dependent effect	0.314
[N-]=[N+]=NCc1c(C(=O)NCCc2ccc(N3CCCCC3)cc2)[nH]c2ccc(Cl)cc12	–	–	–	0.784
CCCCCc1c(C(=O)NCCc2ccc(C(=O)c3ccccc3)cc2)[nH]c2ccc(Cl)cc12	27	100	Dose-dependent effect	0.559
CN(C)c1ccc(CCNC(=O)c2[nH]c3ccc(Cl)cc3c2CN=[N+]=[N-])cc1	31.1	100	Dose-dependent effect	0.2
CCCCCCc1c(C(=O)NCCc2ccc(C3(C(F)(F)F)N=N3)cc2)[nH]c2ccc(Cl)cc12	–	–	–	3.27
[N-]=[N+]=NCc1c(C(=O)NCCc2ccc(C(=O)c3ccccc3)cc2)[nH]c2ccc(Cl)cc12	–	–	–	6.31

Reference: ChEMBL document CHEMBL4715743, “Synthesis and biological evaluation of indole-2-carboxamides bearing photoactivatable functionalities as novel allosteric modulators for the cannabinoid CB1 receptor” (Eur J Med Chem, 2016)
